This passage reports ID50 and IC50 results from ChEMBL document CHEMBL1122805, “Structure-activity relationships of sparsomycin and its analogues. Octylsparsomycin: the first analogue more active than sparsomycin” (1984).

≈ marks a conversion by molar mass, not a printed value. Calls of active or inactive are those of the source. No cut-off for these calls is given here.

Experiment [1] deals with L1210. The experiment in a line: In vitro cytostatic activity and inhibition of leukemia L1210 cells. The dose causing 50% of inhibition of colony formation (ID50) relative to untreated control cells; NA-Not Active. It is filed as functional, cell-based. The conditions noted are these: Mus musculus. Summed up: (§1)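 Mouse leukemia L1210 cells taken from suspension culture; 100 cells plated per dish in soft agar medium (Dulbecco's with 20% horse serum, 2-mercaptoethanol, L-asparagine, DEAE-dextran, 0.3% agar) containing compound at several concentrations. Continuous exposure 8 days, 37 °C, 10% CO2, humidified. Colonies counted; ID50 from dose-effect curves versus untreated controls. Highest dose tested 100 μg/mL.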

In experiment [2] the test system is L1210. Kind of experiment: In vitro cytostatic activity and inhibition of leukemia L1210 cells. The dose causing 50% of inhibition of colony formation (ID50) relative to untreated control cells. It counts as functional. The conditions noted are these: Mus musculus, read-out: ID50 (the source's name). Put shortly:
as §1

Regarding `CSCSC[C@@H](CO)NC(=O)/C=C/c1c(C)nc(O)nc1O`, the ID50 result in experiment [1] was “inactive”. In the case of `CCCCCCCCSC[S+]([O-])C[C@H](CO)NC(=O)/C=C/c1c(C)nc(O)nc1O` (some centres undefined), the IC50 in experiment [2] came out at 0.05 µg/mL (≈ 0.109 µM). On the same count and under the same terms, next, `CSC[S@+]([O-])C[C@H](CO)NC(=O)/C=C/c1c(C)[nH]c(=O)[nH]c1=O`: 0.15 µg/mL (≈ 0.415 µM). Take `CSC[S@+]([O-])C[C@@H](CO)NC(=O)/C=C/c1c(C)nc(O)nc1O`: in experiment [1], the ID50 result was “inactive”. Turning to `CSC[S@@+]([O-])C[C@H](CO)NC(=O)/C=C/c1c(C)[nH]c(=O)[nH]c1=O`, in experiment [2], the IC50 turned out to be 2.1 µg/mL (≈ 5.81 µM). In the case of `CSC[S@@+]([O-])C[C@@H](CO)NC(=O)/C=C/c1c(C)[nH]c(=O)[nH]c1=O`, the ID50 result in experiment [1] is “inactive”. The same measure, in the same setting: next, `Cc1nc(O)nc(O)c1/C=C/C(=O)N[C@H](CO)CSC[S+](C)[O-]` (some centres undefined): “inactive”. Turning to `Cc1nc(O)nc(O)c1/C=C/C(=O)N[C@@H](CO)CSC[S+](C)[O-]` (some centres undefined), the IC50 in experiment [2] was 66 µg/mL (≈ 183 µM). On the same count and under the same terms, next, `CSCSC[C@H](CO)NC(=O)/C=C/c1c(C)nc(O)nc1O`: 4.4 µg/mL (≈ 12.7 µM).
